Results taken from ChEMBL document CHEMBL4390648, “Chemical synthesis, crystal structure, versatile evaluation of their biological activities and molecular simulations of novel pyrithiobac derivatives” (Eur J Med Chem, 2019).
≈ marks a conversion by molar mass, not a printed value. Calls of active or inactive are those of the source. No cut-off for these calls is given here.

Tests used:
Candida albicans [1] = test: Antifungal activity against Candida albicans isolate g5 grown in RPMI 1640 medium incubated for 24 hrs by microdilution method; format: functional; settings: isolate g5, 24 h
Summary of the method: (§1)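 C. albicans standard strain SC5314 and clinical isolates g5 and 17# tested by broth microdilution in YNB or RPMI 1640 medium. Plates incubated at 35 °C for up to 72 h, with visual readings taken at 24 h. MIC taken as the lowest concentration preventing visible growth.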

Candida albicans [2] = test: Antifungal activity against Candida albicans isolate 17 grown in RPMI 1640 medium incubated for 24 hrs by microdilution method; format: functional; settings: isolate 17, 24 h; summary of the method: as §1
Candida albicans [3] = test: Antifungal activity against Candida albicans SC5314 grown in YNB medium incubated for 24 hrs by microdilution method; format: functional; settings: SC5314, 24 h; summary of the method: as §1
Tobacco mosaic virus [4] = test: Antiviral activity against Tobacco mosaic virus inoculated in Nicotiana tabacum leaves assessed as passivation by measuring local lesion numbers at 100 mg/l pre-incubated with virus for 30 mins followed by inoculation and measured up to 4 days; format: functional
Summary of the method: (§2)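 Passivation assay: TMV mixed with an equal volume of compound solution for 30 min, then rubbed onto the left half of N. tabacum L. leaves. The right half received virus mixed with solvent as control. Local lesions counted 3–4 days after inoculation. Compounds tested at 500 or 100 mg/L.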

Sclerotinia sclerotiorum = test: Antifungal activity against Sclerotinia sclerotiorum assessed as reduction in growth at 50 mg/l by mycelium growth rate method relative to control; format: functional
Summary of the method: (§3)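 Mycelium growth rate method against S. sclerotiorum, P. capsici, P. piricola, R. cerealis, W. anthracnose and R. bakanae. Each compound tested at 50 mg/L, with chlorothalonil and PTB as controls. Relative inhibitory ratio (%) calculated from mycelial growth.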

[5] = test system: Severe acute respiratory syndrome-related coronavirus; test: Inhibition of SARS coronavirus M protease using AVLQSGFRKK as substrate at 20 uM by FRET assay relative to control
Summary of the method: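 Purified SARS-CoV Mpro assayed by FRET. Protein, compound and substrate were preheated at 37 °C and oscillated. Fluorescence (ex 320/em 405 nm) was read every 5 s for 200 reads.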

Colletotrichum = test: Antifungal activity against Colletotrichum (W. anthracnose) assessed as reduction in growth at 50 mg/l by mycelium growth rate method relative to control; format: functional; summary of the method: as §3
Ceratobasidium cereale = test: Antifungal activity against Rhizoctonia cerealis assessed as reduction in growth at 50 mg/l by mycelium growth rate method relative to control; format: functional; summary of the method: as §3
Candida albicans [6] = test: Antifungal activity against Candida albicans SC5314 grown in RPMI 1640 medium incubated for 24 hrs by microdilution method; format: functional; settings: SC5314, 24 h; summary of the method: as §1
Candida albicans [7] = test: Inhibition of Candida albicans AHAS catalytic subunit at 10 uM using pyruvate as substrate measured after 30 mins by colorimetric method relative to control
Summary of the method: (§4)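 Colorimetric assay in 50 mM potassium phosphate pH 7.0 with 50 mM pyruvate, 1 mM thiamine diphosphate, 10 mM MgCl2 and 10 μM FAD. Incubated 30 min at 37 °C for plant AHAS and 30 °C for fungal AHAS. Acetolactate formed was then quantified.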

Fusarium fujikuroi = test: Antifungal activity against Gibberella fujikuroi assessed as reduction in growth at 50 mg/l by mycelium growth rate method relative to control; format: functional; summary of the method: as §3
[8] = test system: Brassica rapa subsp. oleifera; test: Herbicidal activity against Brassica campestris L assessed as inhibition of rape root growth at 100 mg/l root growth incubated for 48 hrs relative to control; format: functional
Summary of the method: (§5)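 Rape seeds soaked in distilled water for 4 h, then placed on filter paper wetted with inhibitor solution, 15 seeds per 6-cm dish. Germinated in the dark at 28 °C for 48 h. Mean length of 10 roots per plate measured.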

Mythimna separata [9] = test: Insecticidal activity against Mythimna separata assessed as larval mortality at 600 mg/l by leaf-dip method; format: functional
[10] = Cytotoxicity against HEK293T cells assessed as reduction in cell growth incubated for 48 hrs by MTT assay; format: cell-based, HEK-293T; settings: human
Summary of the method: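 293T cells in logarithmic phase seeded at 12000 cells/well overnight, then exposed to a range of compound concentrations for 48 h. MTT added for a further 4 h, formazan dissolved in DMSO, and OD570 read. CC50 is the concentration reducing viability by 50%.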

Tobacco mosaic virus [11] = test: Antiviral activity against Tobacco mosaic virus inoculated in Nicotiana tabacum leaves assessed as passivation by measuring local lesion numbers at 500 mg/l pre-incubated with virus for 30 mins followed by inoculation and measured up to 4 days; format: functional; summary of the method: as §2
Phytophthora capsici = test: Antifungal activity against Phytophthora capsici assessed as reduction in growth at 50 mg/l by mycelium growth rate method relative to control; format: functional; summary of the method: as §3
Arabidopsis thaliana [12] = test: Inhibition of Arabidopsis thaliana AHAS catalytic subunit using pyruvate as substrate at 10 uM measured after 30 mins by colorimetric method relative to control; summary of the method: as §4
Arabidopsis thaliana [13] = test: Inhibition of Arabidopsis thaliana AHAS catalytic subunit using pyruvate as substrate at 100 uM measured after 30 mins by colorimetric method relative to control; summary of the method: as §4
[14] = test system: Botryosphaeria berengeriana; test: Antifungal activity against Physalospora pyricola assessed as reduction in growth at 50 mg/l by mycelium growth rate method relative to control; format: functional; summary of the method: as §3
Candida albicans [15] = test: Antifungal activity against Candida albicans isolate g5 grown in YNB medium incubated for 24 hrs by microdilution method; format: functional; settings: isolate g5, 24 h; summary of the method: as §1
[16] = Inhibition of SARS coronavirus M protease using AVLQSGFRKK as substrate by FRET assay; parameters: species or system Severe acute respiratory syndrome-related coronavirus
Summary of the method: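 Purified SARS-CoV Mpro assayed by FRET. Protein, compound and substrate were preheated at 37 °C and oscillated. Fluorescence (ex 320/em 405 nm) was read every 5 s for 200 reads. IC50 from V0/V = 1+[I]/IC50.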

Candida albicans [17] = test: Inhibition of Candida albicans AHAS catalytic subunit at 100 uM using pyruvate as substrate measured after 30 mins by colorimetric method relative to control; summary of the method: as §4
[18] = test system: Brassica rapa subsp. oleifera; test: Herbicidal activity against Brassica campestris L assessed as inhibition of rape root growth at 10 mg/l root growth incubated for 48 hrs relative to control; format: functional; summary of the method: as §5
Candida albicans [19] = test: Antifungal activity against Candida albicans isolate 17 grown in YNB medium incubated for 24 hrs by microdilution method; format: functional; settings: isolate 17, 24 h; summary of the method: as §1
[20] = test system: SARS coronavirus M protease; test: Selectivity index, ratio of CC50 for HEK293T cells to IC50 for SARS coronavirus M protease; format: toxicity; settings: human, read-out: Ratio CC50/IC50
Summary of the method: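 Medium discarded, DMSO added, OD570 read; CC50 is the concentration cutting viability by 50%. IC50 from the 37 °C Mpro FRET assay (ex 320/em 405 nm) via V0/V = 1+[I]/IC50.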

Mythimna separata [21] = test: Insecticidal activity against Mythimna separata assessed as larval mortality at 10 mg/l by leaf-dip method; format: functional

Row | SMILES | MIC (Candida albicans [1]) [µg/mL] | MIC (Candida albicans [2]) [µg/mL] | MIC (Candida albicans [3]) [µg/mL] | inhibition (Tobacco mosaic virus [4]) | inhibition at 50 µg/mL (Sclerotinia sclerotiorum) [%] | inhibition [5] [%] | inhibition at 50 µg/mL (Colletotrichum) [%] | inhibition at 50 µg/mL (Ceratobasidium cereale) [%] | MIC (Candida albicans [6]) [µg/mL] | inhibition (Candida albicans [7]) [%] | inhibition at 50 µg/mL (Fusarium fujikuroi) [%] | inhibition (INH) [8] [%] | mortality at 600 µg/mL (Mythimna separata [9]) [%] | CC50 at 48 h [10] [µM] | inhibition at 500 µg/mL (Tobacco mosaic virus [11]) [%] | inhibition at 50 µg/mL (Phytophthora capsici) [%] | inhibition (Arabidopsis thaliana [12]) [%] | inhibition (Arabidopsis thaliana [13]) [%] | inhibition at 50 µg/mL [14] [%] | MIC (Candida albicans [15]) [µg/mL] | also measured
1 | COc1nc(OC)nc(Sc2ccc(Br)cc2C#N)n1 | > 100 | > 100 | > 100 | inactive | 19.4 | 100 | 21.4 | 66.7 | > 100 | 37.4 | 30.3 | 14 | 20 | 53.5 | 0 | 8.3 | 57.3 | 85.5 | 70.3 | > 100 | IC50 [16]: 4.54 µM; inhibition (Candida albicans [17]): 81.1%; inhibition (INH) [18]: 0%; MIC (Candida albicans [19]): > 100 µg/mL
2 | COc1nc(OC)nc(Sc2ccc(F)cc2C#N)n1 | 100 (≈ 342 µM) | 100 (≈ 342 µM) | 50 (≈ 171 µM) | inactive | 33.3 | 100 | 40.5 | 57.1 | 100 (≈ 342 µM) | 36.4 | 33.3 | 60.3 | 20 | > 200 | 26.4 | 25 | 59.2 | 71.2 | 75 | 50 (≈ 171 µM) | selectivity ratio [20]: 44.5; IC50 [16]: 4.47 µM; inhibition (Candida albicans [17]): 85.1%; inhibition (INH) [18]: 4.6%; MIC (Candida albicans [19]): 25 µg/mL (≈ 85.5 µM)
3 | CNC(=O)c1cc(Cl)cc(C)c1NC(=O)c1cc(Br)nn1-c1ncccc1Cl [CHLORANTRANILIPROLE] |  |  |  |  |  |  |  |  |  |  |  |  |  |  |  |  |  |  |  |  | mortality at 10 µg/mL (Mythimna separata [21]): 100%
